# Measured values taken from publication PMC11704051 (Nature Communications, 2025).
# Values joined by “and” are separate entries in the source; they are usually repeats but may differ in a detail not shown here. Equal values may be shown once.
# Tests used:
# [1] = system: patients with advanced malignancies; experiment: Phase 1 trial: safety and tolerability; format: in vivo, human; settings: for DLT: cycle 1; for Patients with any TRAE / TRAE Anemia / TRAE Blood bilirubin increased/hyperbilirubinemia / TRAE Diarrhea / TRAE Fatigue / TRAE Nausea / TRAE Rash (rash, rash macular, rash maculo-popular) / TRAE Thrombocytopenia /platelet count decrease: n = 40
# Summary of the method: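 Monitoring covered AEs graded by NCI-CTCAE v4.03, SAEs, laboratory values, clinical examinations, vital signs, ECOG status, ophthalmology and ECG. DLTs were assessed over cycle 1 (28 days) of oral single-agent dosing (50–400 mg QD, 200 mg BID). Escalation used a two-parameter BLRM with EWOC: reference 650 mg total daily dose, target DLT interval [0.16, 0.33], <25% chance of excessive toxicity, increments ≤100%.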
# [2] = system: advanced solid tumors with homozygous deletion of CDKN2A/MTAP and/or loss of MTAP protein; experiment: Phase 1 trial: antitumor activity by RECIST v1.1, treatment duration; format: in vivo, human
# Summary of the method: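 Adults with advanced solid tumour or lymphoma (homozygous CDKN2A and/or MTAP deletion by local FISH or sequencing, and/or central MTAP IHC with ≤20% positive tumour cells) took test compound orally on an empty stomach. Dosing was 50–400 mg QD or 200 mg BID: a single dose on C0D-3, then daily from C1D1 in 28-day cycles until progression or toxicity. Local investigators scored response by RECIST v1.1 (Lugano for lymphoma).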
# [3] = Plasma pharmacokinetics of AG-270/S095033; format: in vivo, human
# [4] = system: SAM; experiment: Plasma SAM concentration; format: in vivo, human
# Summary of the method: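 Plasma SAM was quantified by LC-MS/MS. Baseline blood was drawn twice at screening and before the single oral dose on C0D-3. At steady state (C1D15) sampling was pre-dose and 0.5, 1, 2, 3, 4, 6, 8 and 24 h post-dose, with daily oral dosing at 50–400 mg QD or 200 mg BID. The read-out was percent change from baseline.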
# [5] = system: methionine; experiment: Plasma methionine concentration; format: in vivo, human; settings: steady state (C1D15)
# [6] = system: SDMA residues; experiment: SDMA by IHC; format: in vivo, human; settings: NSCLC patient, 50 mg QD
# Summary of the method: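 Paired core-needle biopsies (archival or fresh) were taken at screening/baseline and at the end of cycle 1. Tissue was fixed in 10% […] buffered formalin and paraffin-embedded. H&E confirmed tumour content, and SDMA in tumour cells was scored by IHC as an H-score. Paired comparison used a two-sided Wilcoxon matched-pairs test.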
# [7] = system: mouse; settings: mouse GLP toxicology study, non-tolerated doses; cited from earlier work
# [8] = system: MTAP-deleted cancer cell lines; settings: multiple MTAP-deleted cancer cell lines; cited from earlier work
# [9] = system: MTAP-null tumors; settings: cited from earlier work
# [10] = system: UGT1A1; settings: known potential; cited from earlier work
# [11] = system: OATP1B1; settings: known potential; cited from earlier work
# [12] = system: MTAP-deleted urothelial cancer and lung cancer; settings: cited from earlier work
# [13] = monotherapy expansion, MTAP-deleted urothelial cancer and lung cancer
compound,measurement,setting,value
COc1ccc(-c2c(Nc3ccccn3)[nH]c3c(C4=CCCCC4)c(-c4ccccc4)nn3c2=O)cc1 [AG-270/S095033],Patients with dose-limiting ≥grade 3 / acute liver injury,[1]; 200 mg BID,two patients
same,Severity of thrombocytopenia,[1]; 200 mg BID,Higher grade thrombocytopenia
same,DLT,[1]; 1 patient at 100 mg QD,Grade 2 hypersensitivity reaction
same,DLT,[1]; 1 patient at 150 mg QD,Grade 3 hyperbilirubinemia and Grade 3 maculo-papular rash
same,DLT,[1]; 1 patient at 200 mg QD,Grade 3 neutrophil count decreased
same,Patients who experienced a TEAE of Grade ≥3,[1]; 40 patients,67.5%
same,Patients with AEs leading to permanent treatment discontinuation,[1]; 40 patients,5.0%
same,Patients with TRAEs of Grade ≥3,[1]; 40 patients,17.5%
same,Patients with at least one DLT during cycle 1,[1]; 40 patients,10%
same,Patients with fatal SAEs (none related to treatment),[1]; 40 patients,5.0%
same,Patients with serious adverse events (SAEs) regardless of relationship,[1]; 40 patients,57.5%
same,Patients with worst post-baseline ECOG score of 2,[1]; 40 patients,20.0%
same,Patients with worst post-baseline ECOG score of 3,[1]; 40 patients,2.5%
same,SAE abdominal pain,[1]; 40 patients,5.0%
same,SAE liver injury,[1]; 40 patients,5.0%
same,SAE pancreatitis,[1]; 40 patients,5.0%
same,SAE sepsis,[1]; 40 patients,5.0%
same,SAE tumor pain,[1]; 40 patients,5.0%
same,TEAE non-serious blurred vision (not related to treatment),[1]; 40 patients,5%
same,TEAE non-serious supraventricular tachycardia,[1]; 40 patients,2.5%
same,TEAE non-serious tachycardia,[1]; 40 patients,5%
same,TEAE optic disc hemorrhage (not related to treatment),[1]; 40 patients,2.5%
same,TEAE retinal hemorrhage (not related to treatment),[1]; 40 patients,2.5%
same,TEAE serious atrial fibrillation,[1]; 40 patients,2.5%
same,TEAE serious electrocardiogram T wave inversion,[1]; 40 patients,2.5%
same,TEAE serious sinus tachycardia,[1]; 40 patients,2.5%
same,"TRAE blood bilirubin increase, any grade",[1]; 40 patients,15%
same,"TRAE hyperbilirubinemia, any grade",[1]; 40 patients,12.5%
same,"TRAE thrombocytopenia, any grade",[1]; 40 patients,10%
same,Patients with any TRAE,[1]; All Grades,28 n (%) and 28 (70.0) n (%)
same,TRAE Anemia,[1]; All Grades,4 n (%) and 4 (10.0) n (%)
same,TRAE Blood bilirubin increased/hyperbilirubinemia,[1]; All Grades,10 n (%) and 10 (25.0) n (%)
same,TRAE Diarrhea,[1]; All Grades,3 (7.5) n (%)
same,TRAE Fatigue,[1]; All Grades,10 n (%) and 10 (25.0) n (%)
same,TRAE Nausea,[1]; All Grades,3 (7.5) n (%)
same,"TRAE Rash (rash, rash macular, rash maculo-popular)",[1]; All Grades,6 (15.0) n (%)
same,TRAE Thrombocytopenia /platelet count decrease,[1]; All Grades,7 (17.5) n (%)
same,Patients with any TRAE,[1]; Grade 1,10 (25.0) n (%)
same,TRAE Anemia,[1]; Grade 1,1 (2.5) n (%)
same,TRAE Blood bilirubin increased/hyperbilirubinemia,[1]; Grade 1,1 (2.5) n (%)
same,TRAE Diarrhea,[1]; Grade 1,2 (5.0) n (%)
same,TRAE Fatigue,[1]; Grade 1,3 (7.5) n (%)
same,TRAE Nausea,[1]; Grade 1,3 (7.5) n (%)
same,"TRAE Rash (rash, rash macular, rash maculo-popular)",[1]; Grade 1,3 (7.5) n (%)
same,TRAE Thrombocytopenia /platelet count decrease,[1]; Grade 1,2 (5.0) n (%)
same,Patients with any TRAE,[1]; Grade 2,11 (27.5) n (%)
same,TRAE Anemia,[1]; Grade 2,2 (5.0) n (%)
same,TRAE Blood bilirubin increased/hyperbilirubinemia,[1]; Grade 2,6 (15.0) n (%)
same,TRAE Diarrhea,[1]; Grade 2,1 (2.5) n (%)
same,TRAE Fatigue,[1]; Grade 2,7 (17.5) n (%)
same,TRAE Nausea,[1]; Grade 2,0 n (%)
same,"TRAE Rash (rash, rash macular, rash maculo-popular)",[1]; Grade 2,1 (2.5) n (%)
same,TRAE Thrombocytopenia /platelet count decrease,[1]; Grade 2,2 (5.0) n (%)
same,Patients with any TRAE,[1]; Grade 3,6 (15.0) n (%)
same,TRAE Anemia,[1]; Grade 3,1 (2.5) n (%)
same,TRAE Blood bilirubin increased/hyperbilirubinemia,[1]; Grade 3,4 (10.0) n (%)
same,TRAE Diarrhea,[1]; Grade 3,0 n (%)
same,TRAE Fatigue,[1]; Grade 3,0 n (%)
same,TRAE Nausea,[1]; Grade 3,0 n (%)
same,"TRAE Rash (rash, rash macular, rash maculo-popular)",[1]; Grade 3,2 (5.0) n (%)
same,TRAE Thrombocytopenia /platelet count decrease,[1]; Grade 3,3 (7.5) n (%)
same,Patients with any TRAE,[1]; Grade 4,1 (2.5) n (%)
same,TRAE Anemia,[1]; Grade 4,0 n (%)
same,TRAE Blood bilirubin increased/hyperbilirubinemia,[1]; Grade 4,0 n (%)
same,TRAE Diarrhea,[1]; Grade 4,0 n (%)
same,TRAE Fatigue,[1]; Grade 4,0 n (%)
same,TRAE Nausea,[1]; Grade 4,0 n (%)
same,"TRAE Rash (rash, rash macular, rash maculo-popular)",[1]; Grade 4,0 n (%)
same,TRAE Thrombocytopenia /platelet count decrease,[1]; Grade 4,0 n (%)
same,Treatment-related increases in transaminases,[1]; between the 100 mg and 400 mg dose levels,Low grade (Grade 1–2)
same,Severity of thrombocytopenia,[1]; doses between 100 and 200 mg QD,largely Grade 1–2
same,Effect on ECG parameters,[1]; in vivo,no discernable effect
same,Time to resolution of erythematous rashes after stopping treatment,[1]; in vivo,≤ 1 week
same,Patients with PR interval >200 ms,[1]; maximum post-baseline value,10.0%
same,Patients with QRS duration >120 ms,[1]; maximum post-baseline value,7.5%
same,Patients with QT/QTc interval >450 ms,[1]; maximum post-baseline value,15.0%
same,Patients with QT/QTc interval increase from baseline >30 ms,[1]; maximum post-baseline value,10.0%
same,Patients with any TEAE,[1]; n=40,40 N (%)
same,TEAE Blood bilirubin increased,[1]; n=40,9 N (%)
same,TEAE Decreased appetite,[1]; n=40,8 N (%)
same,TEAE Diarrhoea,[1]; n=40,8 N (%)
same,TEAE Dyspnoea,[1]; n=40,8 N (%)
same,TEAE Fatigue,[1]; n=40,17 N (%)
same,TEAE Nausea,[1]; n=40,13 N (%)
same,≥ Grade 3 TEAE Bilirubin increased,[1]; n=40,4 N (%)
same,Treatment-related clinically significant retinopathy,[1]; ophthalmologic examinations at screening and during treatment,No treatment-related events of clinically significant retinopathy were reported
same,Maximum tolerated dose (MTD),"[1]; oral, 28-day cycles",200 mg QD
same,Increases in unconjugated bilirubin,"[1]; patients, across doses","Asymptomatic, exposure-dependent and reversible increases in unconjugated bilirubin were observed starting at 100 mg QD"
same,Patients with SD for 4 months or longer,[2]; 40 patients,12.5%
same,Disease control rate (CR+PR+SD≥16 weeks),"[2]; 40 patients, 95%–CI 7.3, 32.8",17.5%
same,BOR Not evaluable (NE),[2]; Total (n=40),7 n (%)
same,BOR Partial response (PR),[2]; Total (n=40),2 n (%)
same,Duration of partial response,"[2]; patient, sex cord stromal cell cancer, 100 mg QD",28 months
same,Increase of plasma concentrations with dose,[3]; 50 mg to 200 mg,dose-proportional manner from 50 mg to 200 mg
same,Exposure relative to dose,[3]; 400 mg QD,less than dose proportional
same,Cmax,"[3]; human, plasma, oral, Geometric mean Cmax, range across the dosing cohorts, C1D15",1710 to 13600 ng/mL
same,half-life,"[3]; human, plasma, oral, Geometric mean accumulation-based (effective) half-life (T½eff), range, C1D15, 50 to 200 mg QD and 200 mg BID",2580 to 5940 min
same,Tmax,"[3]; human, plasma, oral, Median Tmax, range across the dosing cohorts, C1D15",1 to 6 h
same,half-life,"[3]; human, plasma, oral, Median terminal half-life (t½), range across the tested doses",960 to 2280 min
same,Time at which steady-state was achieved (mean plasma trough concentrations),[3]; most of the cohorts,≤ 15 days
same,Mean reduction from baseline plasma SAM concentration,"[4]; C1D15, 400 mg QD",~ 54%
same,"Decrease of plasma SAM concentration from baseline, range across doses","[4]; C1D15, 50–200 mg QD and 200 mg BID",65–70%
same,Change in plasma methionine concentrations,[5],increases in methionine concentrations in a drug exposure-dependent manner up to 200 mg QD
same,SDMA reduction after 1 cycle of treatment,[6],39%
same,Retinal finding,[7],non-reversible retinal atrophy at non-tolerated doses
same,Effect on cell proliferation,[8],robust decrease in cell proliferation
same,Effect on SAM levels,[9]; mice bearing MTAP-null tumors,reduce the levels of SAM in both plasma and tumor tissue
same,Effect on tumor growth,[9]; mice bearing MTAP-null tumors,inhibit tumor growth in a dose- and drug exposure-dependent manner
same,Reduction in plasma SAM concentration associated with maximum tumor growth inhibition,[9]; preclinical models,60–80%
same,Inhibition of UGT1A1,[10],inhibit
same,Inhibition of hepatocyte transporter OATP1B1,[11],inhibit
Nc1nc(=O)n(-c2ccccc2Cl)c2nc(C(F)(F)F)ccc12 [IDE397],Patients achieving a PR,"[12]; Phase 2 expansion, squamous NSCLC and bladder cancer",two out of eight patients
same,Disease control rate,[12]; [13],~ 94%
same,Overall response rate,[12]; [13],~ 39%
same,ctDNA molecular response rate,[12]; [13],~ 81%
